Experimental data published in ChEMBL document CHEMBL5674876, “Epigenetic Activation of Pro-angiogenic Signaling Pathways in Human Endothelial Progenitors Increases Vasculogenesis” (Stem Cell Reports, 2017).
The source made the active and inactive calls. The rule behind the calls is not given here.

Assays:
[1] = test system: HUVEC; test: Resistance to induction of cell apoptosis in human umbilical cord derived endothelial colony forming cells in presence of panobinostat by annexin V staining analysis; format: functional, cell-based
How it was run: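 ECFCs were pretreated with the epigenetic drugs or vehicle and kept in serum-containing EGM-2. Apoptosis was scored by flow cytometry after annexin V and 7-AAD staining. Values are expressed as percentage of vehicle-treated control, mean ±SEM, three independent experiments each in duplicate.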

[2] = test system: Umbilical cord derived endothelial colony forming cell; test: Inhibition of H3K9 methyltransferase G9a in human umbilical cord derived endothelial colony forming cells assessed as decrease in protein level by Western blotting analysis; format: cell-based
How it was run: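 Cord-blood ECFCs were treated with an EZH2 inhibitor at 5 μM for 72 hr, then an HDAC inhibitor at 10 nM for 2 hr, or with vehicle. Levels of the epigenetic enzymes were read by western blot, with tubulin as loading control.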

[3] = test system: HUVEC; test: Effect on pro-angiogenic property in human umbilical cord derived endothelial colony forming cells assessed as increase in CXCL12 level by qRT-PCR analysis; format: functional, cell-based
[4] = test system: HUVEC; test: Effect on pro-angiogenic property in human umbilical cord derived endothelial colony forming cells assessed as increase in AKT protein phosphorylation by Western blotting analysis; format: functional, cell-based
[5] = test system: Umbilical cord derived endothelial colony forming cell; test: Activation of WNT pro-angiogenic pathway in human umbilical cord derived endothelial colony forming cells by measuring WNT4 level in presence of panobinostat by qRT-PCR analysis; format: cell-based; settings: filed as activator
[6] = test system: HUVEC; test: Effect on pro-angiogenic property in human umbilical cord derived endothelial colony forming cells assessed as increase in VEGFR1 protein level by Western blotting analysis; format: functional, cell-based
[7] = biological target: DNA (cytosine-5)-methyltransferase 1 (Homo sapiens) (UniProt P26358); test: Inhibition of DNMT1 in human umbilical cord derived endothelial colony forming cells assessed as decrease in protein level by Western blotting analysis; format: cell-based; settings: Umbilical cord derived endothelial colony forming cell
DNA (cytosine-5)-methyltransferase 1 (Homo sapiens), sequence (P26358 whole entry): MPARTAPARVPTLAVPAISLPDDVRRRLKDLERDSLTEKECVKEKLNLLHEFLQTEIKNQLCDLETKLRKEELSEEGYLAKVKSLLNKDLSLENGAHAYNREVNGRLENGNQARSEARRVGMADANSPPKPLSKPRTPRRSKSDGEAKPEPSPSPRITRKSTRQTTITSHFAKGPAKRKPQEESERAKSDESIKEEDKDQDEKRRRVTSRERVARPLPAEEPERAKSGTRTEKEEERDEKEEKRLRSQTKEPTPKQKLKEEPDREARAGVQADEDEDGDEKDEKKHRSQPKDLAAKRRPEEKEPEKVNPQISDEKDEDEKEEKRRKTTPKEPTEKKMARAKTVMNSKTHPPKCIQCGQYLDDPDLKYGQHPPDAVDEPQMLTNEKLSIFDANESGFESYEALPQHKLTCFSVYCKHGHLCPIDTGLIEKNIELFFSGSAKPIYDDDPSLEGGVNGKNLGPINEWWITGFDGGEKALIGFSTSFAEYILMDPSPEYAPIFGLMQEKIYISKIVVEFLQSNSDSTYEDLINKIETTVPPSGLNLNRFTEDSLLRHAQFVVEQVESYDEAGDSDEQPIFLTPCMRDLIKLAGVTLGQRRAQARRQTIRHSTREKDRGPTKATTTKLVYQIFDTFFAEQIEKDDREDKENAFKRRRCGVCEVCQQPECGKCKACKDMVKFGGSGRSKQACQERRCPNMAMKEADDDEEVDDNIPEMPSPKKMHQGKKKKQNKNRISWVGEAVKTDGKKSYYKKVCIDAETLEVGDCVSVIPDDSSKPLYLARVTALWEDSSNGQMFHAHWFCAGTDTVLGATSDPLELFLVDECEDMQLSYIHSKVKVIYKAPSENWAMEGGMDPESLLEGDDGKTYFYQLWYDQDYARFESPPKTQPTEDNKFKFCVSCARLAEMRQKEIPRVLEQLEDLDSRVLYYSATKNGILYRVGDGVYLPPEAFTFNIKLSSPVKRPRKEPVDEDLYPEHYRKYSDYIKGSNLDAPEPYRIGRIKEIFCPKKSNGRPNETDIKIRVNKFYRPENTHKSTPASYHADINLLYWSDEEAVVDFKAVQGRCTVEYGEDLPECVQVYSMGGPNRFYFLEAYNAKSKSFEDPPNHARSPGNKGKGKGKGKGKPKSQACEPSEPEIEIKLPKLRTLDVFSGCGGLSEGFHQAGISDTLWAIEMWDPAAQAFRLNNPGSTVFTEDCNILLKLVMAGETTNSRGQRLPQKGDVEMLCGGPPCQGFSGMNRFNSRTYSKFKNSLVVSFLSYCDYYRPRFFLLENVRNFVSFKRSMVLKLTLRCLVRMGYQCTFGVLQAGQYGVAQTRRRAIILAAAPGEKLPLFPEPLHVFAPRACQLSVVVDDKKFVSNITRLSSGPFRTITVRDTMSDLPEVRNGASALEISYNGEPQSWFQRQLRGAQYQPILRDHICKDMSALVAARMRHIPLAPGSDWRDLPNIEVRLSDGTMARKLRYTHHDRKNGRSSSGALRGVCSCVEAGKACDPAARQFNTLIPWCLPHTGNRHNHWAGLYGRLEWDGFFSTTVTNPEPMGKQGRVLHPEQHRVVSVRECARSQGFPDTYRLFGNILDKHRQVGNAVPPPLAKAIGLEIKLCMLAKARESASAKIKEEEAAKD

[8] = test system: Umbilical cord derived endothelial colony forming cell; test: Activation of WNT pro-angiogenic pathway in human umbilical cord derived endothelial colony forming cells by measuring JAG1 level in presence of panobinostat by qRT-PCR analysis; format: cell-based; settings: filed as activator
[9] = test system: Mus musculus; test: In vivo upregulation of pro-angiogneic pathway in athymic nude CD1 hindlimb ischemia mouse model in presence of panobinostat treated for 28 days; format: functional, organism-based; settings: time 28.0 day
[10] = test system: HUVEC; test: Effect on human umbilical cord derived endothelial colony forming cells assessed as reversal of increase in H3K4me3 level in presence of panobinostat measured after 24 hrs of drug removal by qRT-PCR analysis; format: functional, cell-based
[11] = organism: Mus musculus; test: Effect on restoration of blood flow in athymic nude CD1 hindlimb ischemia mouse model in presence of panobinostat for 28 days by laser doppler perfusion imaging analysis; format: functional, organism-based; settings: time 28.0 day
How it was run: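 Left femoral artery ligated in 8-week-old female athymic nude CD1 mice; 5 × 10^5 ECFCs pretreated with the combination or vehicle, in 50 μL PBS, given as two intramuscular injections into adductor muscle after skin closure. Perfusion measured by laser Doppler pre-op, day 0 and later days; ischemic/non-ischemic ratio, n = 7–8 mice to day 14, 3–4 to day 28.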

[12] = test system: HUVEC; test: Effect on pro-angiogenic property in human umbilical cord derived endothelial colony forming cells assessed as increase in CXCR4 level by qRT-PCR analysis; format: functional, cell-based
[13] = test system: HUVEC; test: Effect on pro-angiogenic property in human umbilical cord derived endothelial colony forming cells assessed as increase in DLL4 level in presence of panobinostat by qRT-PCR analysis; format: functional, cell-based
[14] = test system: HUVEC; test: Effect on human umbilical cord derived endothelial colony forming cells assessed as decrease in H3K27me3 level by ChIP-qPCR analysis; format: functional, cell-based
[15] = test system: HUVEC; test: Effect on pro-angiogenic property in human umbilical cord derived endothelial colony forming cells assessed as increase in VEGFR2 protein phosphorylation by Western blotting analysis; format: functional, cell-based
[16] = test system: HUVEC; test: Effect on pro-angiogenic property in human umbilical cord derived endothelial colony forming cells assessed as formation of capillary network on matrigel at 5 uM for 72 hrs in presence of panobinostat; format: functional, cell-based
How it was run: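 Drug- or vehicle-pretreated ECFCs seeded at 5,000 cells/well on phenol-red-free growth-factor-reduced Matrigel in duplicate; after 24 hr stained with 5 μg/mL calcein 5 min at 37°C, imaged at 2.5×. Total tube length expressed as percentage of vehicle control ±SEM, three independent experiments.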

[17] = biological target: Histone-lysine N-methyltransferase EZH2 (Homo sapiens) (UniProt Q15910); test: Inhibition of EZH2 in human umbilical cord derived endothelial colony forming cells assessed as decrease in H3K4me3 level at 0.01 to 5 uM measured after 24 to 72 hrs by Western blotting analysis; format: cell-based; settings: Umbilical cord derived endothelial colony forming cell, dose 0.01-5 µM, time 24-72 hrs
Histone-lysine N-methyltransferase EZH2 (Homo sapiens), sequence (Q15910 whole entry, looked up): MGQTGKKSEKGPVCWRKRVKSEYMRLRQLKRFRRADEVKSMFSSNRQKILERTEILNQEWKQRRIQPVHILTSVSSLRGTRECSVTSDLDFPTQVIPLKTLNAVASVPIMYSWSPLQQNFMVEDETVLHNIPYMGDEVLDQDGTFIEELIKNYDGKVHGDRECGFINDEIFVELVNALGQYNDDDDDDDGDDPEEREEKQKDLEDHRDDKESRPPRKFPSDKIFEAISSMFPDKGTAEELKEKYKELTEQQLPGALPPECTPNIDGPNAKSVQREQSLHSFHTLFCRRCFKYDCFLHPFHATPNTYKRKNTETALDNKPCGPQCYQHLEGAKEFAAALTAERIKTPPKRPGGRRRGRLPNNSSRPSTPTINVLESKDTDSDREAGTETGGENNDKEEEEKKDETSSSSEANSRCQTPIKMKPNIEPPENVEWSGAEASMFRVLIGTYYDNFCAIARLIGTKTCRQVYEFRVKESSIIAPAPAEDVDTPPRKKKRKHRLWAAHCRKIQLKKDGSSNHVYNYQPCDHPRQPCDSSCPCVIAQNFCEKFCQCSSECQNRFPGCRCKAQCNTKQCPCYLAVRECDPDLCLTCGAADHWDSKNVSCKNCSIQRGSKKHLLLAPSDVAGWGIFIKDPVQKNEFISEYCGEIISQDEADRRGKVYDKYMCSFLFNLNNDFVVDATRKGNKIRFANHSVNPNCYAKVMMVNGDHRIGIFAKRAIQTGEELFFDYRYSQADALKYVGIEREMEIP
How it was run: (§1)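 Human cord-blood ECFC clones, at least three independent, passages 3–6, grown in EGM-2 with 10% FBS. Histone methylation marks were assessed by western blot, with total histone H3 and H4 as loading controls.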

[18] = biological target: Histone-lysine N-methyltransferase EZH2 (Homo sapiens) (UniProt Q15910); test: Inhibition of EZH2 in human umbilical cord derived endothelial colony forming cells assessed as decrease in H4K20me3 level at 0.01 to 5 uM measured after 24 to 72 hrs by Western blotting analysis; format: cell-based; settings: Umbilical cord derived endothelial colony forming cell, dose 0.01-5 µM, time 24-72 hrs; how it was run: as §1
[19] = test system: Umbilical cord derived endothelial colony forming cell; test: Activation of WNT pro-angiogenic pathway in human umbilical cord derived endothelial colony forming cells by measuring FZD1 level in presence of panobinostat by qRT-PCR analysis; format: cell-based; settings: filed as activator
[20] = test system: HUVEC; test: Effect on human umbilical cord derived endothelial colony forming cells assessed as reversal of decrease in H3 acetylation level in presence of panobinostat measured after 24 hrs of drug removal by qRT-PCR analysis; format: functional, cell-based
[21] = test system: HUVEC; test: Effect on human umbilical cord derived endothelial colony forming cells assessed as decrease in H3 acetylation level in presence of panobinostat measured after removal of drug
[22] = biological target: Histone-lysine N-methyltransferase EZH2 (Homo sapiens) (UniProt Q15910); test: Inhibition of EZH2 in human umbilical cord derived endothelial colony forming cells assessed as decrease in H3K27me1 level at 0.01 to 5 uM measured after 24 to 72 hrs by Western blotting analysis; format: cell-based; settings: Umbilical cord derived endothelial colony forming cell, dose 0.01-5 µM, time 24-72 hrs; how it was run: as §1
[23] = test system: HUVEC; test: Effect on pro-angiogenic property in human umbilical cord derived endothelial colony forming cells assessed as increase in ANGPT2 level by qRT-PCR analysis; format: functional, cell-based
[24] = test system: Umbilical cord derived endothelial colony forming cell; test: Activation of WNT pro-angiogenic pathway in human umbilical cord derived endothelial colony forming cells by measuring WNT9A level in presence of panobinostat by qRT-PCR analysis; format: cell-based; settings: filed as activator
[25] = test system: Umbilical cord derived endothelial colony forming cell; test: Activation of WNT pro-angiogenic pathway in human umbilical cord derived endothelial colony forming cells by measuring WNT11 level in presence of panobinostat by qRT-PCR analysis; format: cell-based; settings: filed as activator
[26] = test system: HUVEC; test: Effect on human umbilical cord derived endothelial colony forming cells assessed as increase in H3K4me3 level in presence of panobinostat measured after removal of drug by qRT-PCR analysis; format: functional, cell-based

SMILES: CCCc1cc(C)[nH]c(=O)c1CNC(=O)c1cc(-c2ccnc(N3CCN(C)CC3)c2)cc2c1cnn2C(C)C
- Activity [1]: Active
- inhibition [2]: inactive
- Activity [3]: Active
- Activity [4]: Active
- Activity [5]: Active
- Activity [6]: Active
- inhibition [7]: inactive
- Activity [8]: Active
- Activity [9]: Active
- Activity [10]: Active
- Activity [11]: Active
- Activity [12]: Active
- Activity [13]: Active
- Activity [14]: Active
- Activity [15]: Active
- Activity [16]: Active
- inhibition [17]: inactive
- inhibition [18]: inactive
- Activity [19]: Active
- Activity [20]: Active
- Activity [21]: Active
- inhibition [22]: inactive
- Activity [23]: Active
- Activity [24]: Active
- Activity [25]: Active
- Activity [26]: Active
